How the values were obtained:
Assay type in all cases: cell-based
Conditions in all cases: Ca2+ assay
[1] = test system: chicken TRPA1; experiment: Calcium influx assay, chicken TRPA1
In short: (§1)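 TRPA1 orthologue cDNAs in pcDNA3.1 Hygro, transiently transfected, each construct tested in at least 2 independent transfections. Fluorescence Ca2+ influx (RFU) read in Hanks balanced salt solution with 1.26 mM Ca2+ and 1.0 mM Mg2+.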

[2] = biological target: guinea pig TRPA1 (Cavia porcellus, UniProt H0VJD1); experiment: Calcium influx assay, guinea pig TRPA1
guinea pig TRPA1, sequence (H0VJD1 1-991): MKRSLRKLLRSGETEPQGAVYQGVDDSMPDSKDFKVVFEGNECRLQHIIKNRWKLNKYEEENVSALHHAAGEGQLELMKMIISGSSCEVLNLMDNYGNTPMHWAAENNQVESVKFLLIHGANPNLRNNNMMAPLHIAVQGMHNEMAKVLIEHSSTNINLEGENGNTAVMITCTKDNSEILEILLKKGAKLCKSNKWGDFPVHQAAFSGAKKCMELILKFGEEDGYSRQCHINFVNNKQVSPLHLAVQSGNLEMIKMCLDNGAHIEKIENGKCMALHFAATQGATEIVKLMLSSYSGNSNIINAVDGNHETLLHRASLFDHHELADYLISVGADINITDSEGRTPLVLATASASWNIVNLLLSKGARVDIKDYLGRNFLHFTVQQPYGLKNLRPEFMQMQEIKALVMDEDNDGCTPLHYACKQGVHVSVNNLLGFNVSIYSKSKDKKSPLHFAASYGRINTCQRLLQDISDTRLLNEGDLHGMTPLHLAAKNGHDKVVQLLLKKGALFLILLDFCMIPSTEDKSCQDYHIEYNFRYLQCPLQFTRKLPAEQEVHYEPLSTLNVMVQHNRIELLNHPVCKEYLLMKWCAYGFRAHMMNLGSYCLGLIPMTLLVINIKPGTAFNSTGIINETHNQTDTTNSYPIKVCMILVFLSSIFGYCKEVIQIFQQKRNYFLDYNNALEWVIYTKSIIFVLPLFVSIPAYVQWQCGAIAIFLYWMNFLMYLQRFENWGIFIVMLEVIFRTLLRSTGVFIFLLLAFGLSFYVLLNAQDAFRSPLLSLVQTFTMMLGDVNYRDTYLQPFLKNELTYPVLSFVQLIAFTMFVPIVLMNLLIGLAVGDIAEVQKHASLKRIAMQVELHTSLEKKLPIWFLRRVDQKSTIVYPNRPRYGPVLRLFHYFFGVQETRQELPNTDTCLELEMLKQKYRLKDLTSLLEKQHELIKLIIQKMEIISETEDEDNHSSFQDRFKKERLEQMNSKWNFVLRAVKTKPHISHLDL
In short: as §1

[3] = biological target: human TRPA1 (Homo sapiens, UniProt O75762); experiment: Calcium influx assay in HEK-293F cells transiently expressing human TRPA1
human TRPA1, sequence (O75762 whole entry): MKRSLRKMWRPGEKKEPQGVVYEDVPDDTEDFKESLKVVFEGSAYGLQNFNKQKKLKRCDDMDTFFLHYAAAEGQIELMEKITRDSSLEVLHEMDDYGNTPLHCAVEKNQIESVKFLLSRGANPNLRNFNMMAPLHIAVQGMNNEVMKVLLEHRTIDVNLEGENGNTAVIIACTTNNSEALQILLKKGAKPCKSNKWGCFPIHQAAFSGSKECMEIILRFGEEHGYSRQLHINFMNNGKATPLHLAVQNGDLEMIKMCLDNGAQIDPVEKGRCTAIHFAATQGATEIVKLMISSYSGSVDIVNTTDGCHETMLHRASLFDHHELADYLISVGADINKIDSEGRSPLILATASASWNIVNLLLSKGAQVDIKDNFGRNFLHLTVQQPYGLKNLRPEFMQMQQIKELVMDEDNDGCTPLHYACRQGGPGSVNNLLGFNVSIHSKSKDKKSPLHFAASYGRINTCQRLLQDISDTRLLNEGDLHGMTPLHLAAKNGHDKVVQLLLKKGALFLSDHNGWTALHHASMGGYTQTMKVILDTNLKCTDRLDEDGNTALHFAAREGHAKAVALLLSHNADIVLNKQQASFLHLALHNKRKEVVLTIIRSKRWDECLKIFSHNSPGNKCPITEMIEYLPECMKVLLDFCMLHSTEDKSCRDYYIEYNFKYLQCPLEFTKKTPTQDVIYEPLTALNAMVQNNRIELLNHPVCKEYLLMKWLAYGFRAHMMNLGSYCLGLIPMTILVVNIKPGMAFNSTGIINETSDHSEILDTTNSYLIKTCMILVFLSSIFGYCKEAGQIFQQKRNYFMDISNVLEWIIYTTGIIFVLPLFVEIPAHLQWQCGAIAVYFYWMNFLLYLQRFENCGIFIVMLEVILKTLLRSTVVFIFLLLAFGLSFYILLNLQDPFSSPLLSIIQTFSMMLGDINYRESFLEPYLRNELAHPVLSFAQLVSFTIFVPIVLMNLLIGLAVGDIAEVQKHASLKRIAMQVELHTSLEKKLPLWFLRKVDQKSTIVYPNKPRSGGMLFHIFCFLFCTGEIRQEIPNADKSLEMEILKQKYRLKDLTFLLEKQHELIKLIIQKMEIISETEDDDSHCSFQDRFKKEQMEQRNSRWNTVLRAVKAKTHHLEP

[4] = biological target: rat TRPA1 (Rattus norvegicus, UniProt Q6RI86); experiment: Calcium influx assay, rat TRPA1
rat TRPA1, sequence (Q6RI86 whole entry): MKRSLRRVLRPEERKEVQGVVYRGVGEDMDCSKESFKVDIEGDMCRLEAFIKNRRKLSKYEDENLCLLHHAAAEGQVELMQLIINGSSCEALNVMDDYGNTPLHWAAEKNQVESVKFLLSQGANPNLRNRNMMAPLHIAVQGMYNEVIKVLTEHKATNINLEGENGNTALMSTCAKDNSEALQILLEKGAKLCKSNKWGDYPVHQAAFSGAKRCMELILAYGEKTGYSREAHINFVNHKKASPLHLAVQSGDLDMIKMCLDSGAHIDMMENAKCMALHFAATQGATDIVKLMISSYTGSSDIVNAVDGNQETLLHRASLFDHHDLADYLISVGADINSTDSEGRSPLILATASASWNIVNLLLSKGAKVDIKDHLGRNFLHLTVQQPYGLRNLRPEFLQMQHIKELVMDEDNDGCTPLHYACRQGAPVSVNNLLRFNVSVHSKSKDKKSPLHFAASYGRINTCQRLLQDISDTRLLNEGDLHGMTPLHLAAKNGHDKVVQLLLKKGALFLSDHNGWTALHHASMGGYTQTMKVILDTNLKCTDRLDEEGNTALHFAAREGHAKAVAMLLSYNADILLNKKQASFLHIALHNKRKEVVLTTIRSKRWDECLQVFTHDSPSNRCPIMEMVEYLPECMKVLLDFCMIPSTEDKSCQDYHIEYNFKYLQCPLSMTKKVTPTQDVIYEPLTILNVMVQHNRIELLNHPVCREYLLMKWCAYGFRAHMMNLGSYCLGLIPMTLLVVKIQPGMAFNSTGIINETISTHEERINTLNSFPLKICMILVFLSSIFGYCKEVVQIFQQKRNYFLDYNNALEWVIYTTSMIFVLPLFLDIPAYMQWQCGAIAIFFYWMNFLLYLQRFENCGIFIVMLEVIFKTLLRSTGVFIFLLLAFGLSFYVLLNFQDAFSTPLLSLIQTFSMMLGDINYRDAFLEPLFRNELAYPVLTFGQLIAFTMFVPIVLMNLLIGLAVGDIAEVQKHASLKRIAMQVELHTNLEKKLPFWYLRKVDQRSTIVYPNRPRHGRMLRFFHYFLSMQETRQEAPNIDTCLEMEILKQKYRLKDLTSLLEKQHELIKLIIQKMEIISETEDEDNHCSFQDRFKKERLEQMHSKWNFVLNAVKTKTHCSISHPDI
In short: as §1

[5] = biological target: dog TRPA1 (Canis lupus familiaris, UniProt A0A8I3Q1Q7); experiment: Calcium influx assay, dog TRPA1
dog TRPA1, sequence (A0A8I3Q1Q7 1-1118): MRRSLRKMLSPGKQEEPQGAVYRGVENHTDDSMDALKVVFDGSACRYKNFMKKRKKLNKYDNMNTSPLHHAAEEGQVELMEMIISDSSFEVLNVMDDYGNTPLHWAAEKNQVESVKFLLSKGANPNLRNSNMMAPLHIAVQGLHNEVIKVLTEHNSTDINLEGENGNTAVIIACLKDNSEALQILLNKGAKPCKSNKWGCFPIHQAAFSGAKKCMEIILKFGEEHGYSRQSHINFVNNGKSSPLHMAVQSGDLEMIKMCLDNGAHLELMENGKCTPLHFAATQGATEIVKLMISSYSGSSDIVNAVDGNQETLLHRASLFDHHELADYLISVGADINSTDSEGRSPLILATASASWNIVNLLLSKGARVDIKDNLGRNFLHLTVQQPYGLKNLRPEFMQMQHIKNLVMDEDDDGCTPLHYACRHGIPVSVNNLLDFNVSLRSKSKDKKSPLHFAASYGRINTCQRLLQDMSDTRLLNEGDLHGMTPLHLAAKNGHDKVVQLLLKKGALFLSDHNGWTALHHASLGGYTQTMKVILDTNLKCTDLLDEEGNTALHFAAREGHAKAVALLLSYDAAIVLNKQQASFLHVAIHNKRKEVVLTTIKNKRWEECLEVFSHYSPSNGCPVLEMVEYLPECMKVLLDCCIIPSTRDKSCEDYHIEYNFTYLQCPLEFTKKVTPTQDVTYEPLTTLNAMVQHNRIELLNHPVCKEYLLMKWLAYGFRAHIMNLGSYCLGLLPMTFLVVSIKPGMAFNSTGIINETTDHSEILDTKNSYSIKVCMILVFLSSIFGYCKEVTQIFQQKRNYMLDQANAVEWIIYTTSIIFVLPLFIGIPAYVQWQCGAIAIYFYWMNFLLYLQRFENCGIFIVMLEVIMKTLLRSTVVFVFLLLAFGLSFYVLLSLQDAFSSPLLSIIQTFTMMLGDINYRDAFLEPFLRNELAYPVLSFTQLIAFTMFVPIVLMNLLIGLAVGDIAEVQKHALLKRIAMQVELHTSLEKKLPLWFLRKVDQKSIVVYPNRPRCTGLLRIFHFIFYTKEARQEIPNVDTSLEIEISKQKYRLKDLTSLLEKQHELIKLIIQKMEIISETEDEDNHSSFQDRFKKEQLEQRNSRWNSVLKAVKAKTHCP
In short: as §1

`C=CCN=C=S` [AITC, allyl isothiocyanate] was tested, and the “activation of chicken TRPA1” value [1] was “robust response”, the “activation of guinea pig TRPA1” value [2] was “robust response” and the Hill slope ([3]; concentration-response, human TRPA1) was 1.4. The “activation of human TRPA1” value ([3]; species comparison) was “robust response”, the “activation of rat TRPA1” value [4] was “robust response” and the “activation of dog TRPA1” value [5] was “robust response”.
